The source of these data is ChEMBL document CHEMBL1255190, “The selected flavonol glycoside derived from Sophorae Flos improves glucose uptake and inhibits adipocyte differentiation via activation AMPK in 3T3-L1 cells” (Bioorg Med Chem Lett, 2010).

The source made the active and inactive calls. No cut-off for these calls is given here.

Common to all, as to format: cell-based
Data set [1] addresses 5'-AMP-activated protein kinase catalytic subunit alpha-2 (Mus musculus) (UniProt Q8BRK8). The data set is described as follows: Inhibition of AMPK in mouse 3T3L1 cells assessed as inhibition of PPARgamma gene expression by RT-PCR. To be noted: 3T3-L1. A digest of the protocol: (§1)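 MDI-induced differentiating 3T3-L1 cells were given 0, 5, 10 or 20 uM. Per the legend, cells were treated for 6 h. RNA was extracted with Trizol and RT-PCR run with specific primers for the adipogenic markers. Triplicate runs; one-way ANOVA with Newman-Keuls test.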

For data set [2] the target is unchanged. The data set is described as follows: Inhibition of AMPK in mouse 3T3L1 cells assessed as inhibition of FAS level by Western blotting. To be noted: 3T3-L1. A digest of the protocol:
(§2)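 Western blot of lysates from 3T3-L1 cells undergoing MDI-induced differentiation. Cells received 0, 5, 10 or 20 uM from day 0. Probed for FAS, SREBP-1c, C/EBPa and PPARgamma. Triplicate runs; one-way ANOVA with Newman-Keuls test.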

For data set [3] the target is unchanged. The data set is described as follows: Induction of AMPK phosphorylation in mouse 3T3L1 cells at 10 uM by Western blotting. To be noted: 3T3-L1. A digest of the protocol: (§3)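 Mouse 3T3-L1 cells exposed to test compound at 10 uM. Phosphorylated AMPK and its downstream target ACC were detected by western blot. Experiments were run in triplicate, with data given as means ± S.D. Groups were compared by one-way ANOVA with the Newman-Keuls test, significance p < 0.05.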

Data set [4] has the same target. Kind of data set: Inhibition of AMPK in mouse 3T3L1 cells assessed as inhibition of FAS gene expression by RT-PCR. The note with it: 3T3-L1. Summed up:
as §1

For data set [5] the target is unchanged. Kind of data set: Inhibition of AMPK-mediated glucose uptake in mouse 3T3L1 cells. To be noted: 3T3-L1. A digest of the protocol:
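Differentiated 3T3-L1 adipocytes incubated 1 h with 5, 10 or 20 uM, with 200 nM insulin as reference. 2-Deoxy-D-[3H]-glucose uptake was then measured. For AMPK dependence, 10 uM was tested with or without compound C (10 uM). Triplicate runs, means ± S.D., p<0.05.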

For data set [6] the target is unchanged. Kind of data set: Inhibition of AMPK in mouse 3T3L1 cells assessed as inhibition of SREBP1c level by Western blotting. The note with it: 3T3-L1. Summed up: as §2
(Immunoblotting shows a protein as a band on a membrane.)

Data set [7] relates to 3T3-L1. The data set is described as follows: Cytotoxicity against mouse 3T3L1 cells at 20 uM after 24 hrs. The note with it: 3t3-l1, 24 h. Summed up: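 3T3-L1 cells exposed to compounds at 5-100 uM for 24 h. Viability was assessed under Mosmann's conditions.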
Data set [8] has as its target 5'-AMP-activated protein kinase catalytic subunit alpha-2 (Mus musculus) (UniProt Q8BRK8). The data set is described as follows: Induction of AMPK-mediated ACC phosphorylation in mouse 3T3L1 cells at 10 uM by Western blotting. The note with it: 3T3-L1. A digest of the protocol: as §3
For data set [9] the target is unchanged. Kind of data set: Inhibition of AMPK in mouse 3T3L1 cells assessed as inhibition of C/EBPalpha gene expression by RT-PCR. The note with it: 3T3-L1. A digest of the protocol: as §1
Data set [10] has the same target. Kind of data set: Inhibition of AMPK in mouse 3T3L1 cells assessed as inhibition of C/EBPalpha level by Western blotting. The note with it: 3T3-L1. Summed up:
as §2

For data set [11] the target is unchanged. The data set is described as follows: Inhibition of AMPK in mouse 3T3L1 cells assessed as inhibition of PPARgamma level by Western blotting. The note with it: 3T3-L1. A digest of the protocol: as §2
Data set [12] shares this target. Kind of data set: Inhibition of AMPK-mediated adipocyte differentiation in mouse 3T3L1 cells. To be noted: 3T3-L1. Summed up: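 Compound (0, 5, 10 or 20 uM) co-applied with MDI differentiation medium on day 0 for 48 h. Differentiation ended at day 6 and lipid droplets were stained with Oil red O. Triplicate runs, means ± S.D.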

Sequence of 5'-AMP-activated protein kinase catalytic subunit alpha-2 (Mus musculus) (Q8BRK8 whole entry): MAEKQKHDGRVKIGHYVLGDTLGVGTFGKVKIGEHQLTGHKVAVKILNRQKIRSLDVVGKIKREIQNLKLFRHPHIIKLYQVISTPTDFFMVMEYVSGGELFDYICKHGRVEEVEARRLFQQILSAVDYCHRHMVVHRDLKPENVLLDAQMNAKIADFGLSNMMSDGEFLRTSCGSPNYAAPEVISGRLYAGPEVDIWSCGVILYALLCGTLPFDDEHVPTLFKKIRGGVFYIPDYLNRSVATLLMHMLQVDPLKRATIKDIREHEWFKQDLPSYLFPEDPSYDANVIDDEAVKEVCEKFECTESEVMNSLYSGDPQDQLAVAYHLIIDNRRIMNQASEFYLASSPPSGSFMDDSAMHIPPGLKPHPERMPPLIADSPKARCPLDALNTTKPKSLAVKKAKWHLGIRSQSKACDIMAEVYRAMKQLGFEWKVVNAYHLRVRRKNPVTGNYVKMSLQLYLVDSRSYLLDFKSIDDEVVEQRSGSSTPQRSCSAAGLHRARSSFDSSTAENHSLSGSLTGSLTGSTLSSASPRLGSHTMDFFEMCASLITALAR

Regarding `C[C@@H]1O[C@@H](OC[C@H]2O[C@@H](Oc3c(-c4ccc(O)c(O)c4)oc4cc(O)cc(O)c4c3=O)[C@H](O)[C@@H](O)[C@@H]2O)[C@H](O)[C@H](O[C@@H]2O[C@H](CO)[C@@H](O)[C@H](O)[C@H]2O)[C@H]1O`, the result in [1], in [3], in data set [4], in [5], in [8] and in data set [9] was Active. Besides, the outcome in [12] was Active. Further, the Activity entry in data set [2] is “Dose-dependent effect”; in [6] it was “Dose-dependent effect”; in [7], “Non-toxic”; in data set [10] it was “Dose-dependent effect”; in [11], “Dose-dependent effect”.
Consider `O=c1c(O[C@@H]2O[C@H](CO)[C@@H](O)[C@H](O)[C@H]2O)c(-c2ccc(O)cc2)oc2cc(O)cc(O)c12` [ASTRAGALIN], for which the Activity result in [7] is on record as “Non-toxic”. The outcome in data set [12] was Active.
Taken in the same sequence, the figures for `C[C@@H]1O[C@@H](OC[C@H]2O[C@@H](Oc3c(-c4ccc(O)c(O)c4)oc4cc(O)cc(O)c4c3=O)[C@H](O)[C@@H](O)[C@@H]2O)[C@H](O)[C@H](O[C@@H]2OC[C@@H](O)[C@H](O)[C@H]2O)[C@H]1O` were “Non-toxic” and “Active”.
The like results for `O=c1c(O)c(-c2ccc(O)c(O)c2)oc2cc(O)cc(O[C@@H]3O[C@H](CO)[C@@H](O)[C@H](O)[C@H]3O)c12` were, in that order, “Non-toxic” and “Active”.
Taken in the same sequence, the figures for `O=c1c(O[C@@H]2O[C@H](CO)[C@@H](O)[C@H](O)[C@H]2O)c(-c2ccc(O)c(O)c2)oc2cc(O)cc(O)c12` [ISOQUERCETIN] were “Non-toxic” and “Active”.
As for `COc1cc(-c2oc3cc(O)cc(O)c3c(=O)c2O[C@@H]2O[C@H](CO[C@@H]3O[C@@H](C)[C@H](O)[C@@H](O)[C@H]3O)[C@@H](O)[C@H](O)[C@H]2O)ccc1O` [NARCISSIN], the Activity result in [7] is “Non-toxic”. In addition, in data set [12], the outcome was Active.
Take `O=c1c(O)c(-c2ccc(O)cc2)oc2cc(O)cc(O)c12` [KAEMPFEROL]: the Activity result in [7] is “Non-toxic”. In addition, in data set [12], the result was Active.
On to `O=c1c(O)c(-c2ccc(O)c(O)c2)oc2cc(O)cc(O)c12` [QUERCETIN], for which the outcome in [3], in data set [8] and in [12] was Active. The Activity result in data set [7] is listed as “Non-toxic”.
As to `C[C@@H]1O[C@@H](OC[C@H]2O[C@@H](Oc3c(-c4ccc(O)c(O)c4)oc4cc(O)cc(O)c4c3=O)[C@H](O)[C@@H](O)[C@@H]2O)[C@H](O)[C@H](O)[C@H]1O` [RUTIN], the Activity entry in [7] is recorded as “Non-toxic”. Further, in [12], the result was Active.
